Experimental data collected from several papers.
Each line is one published result; the experiments were not run side by side.
Target: Acetylcholinesterase (ACHE, Homo sapiens, UniProt P22303)
Observed: enzyme activity
Mode: inhibitor

| SMILES | test | conditions | IC50 [µM] |
| --- | --- | --- | --- |
| CCCCNc1ccc(C(=O)OCCN(CC)CC)cc1 |  |  | 18.7 |
| C=CCn1c2cc(OC(=O)CCCCN3CCN(Cc4ccc(C)cc4)CC3)ccc2c2ccnc(C)c21 | Ellman |  | 0.0126 |
| C#CCNc1nc(NCCCC2CCN(Cc3ccccc3)CC2)c(C#N)cc1C#N | Ellman |  | 0.001 |
| c1cc(CN2CCCCC2)cc(OCCCNc2nc3ccccc3s2)c1 |  |  | 22.6 |
| CNC(=O)Oc1cccc2c1OC(C)(C)O2 | Ellman |  | 0.182 |
| CN1CCN(CCCOc2ccc3occc(=O)c3c2)CC1 | Ellman | pH 7.4 | 65.1 |
| CS(=O)(=O)n1cc(Br)c(=O)[nH]c1=O | Ellman |  | 0.111 |
| C#CCN(C)c1nc(NCCCCC2CCN(Cc3ccccc3)CC2)c(C#N)c(-c2ccccc2)c1C#N | Ellman |  | 0.025 |
| CNC(=O)Oc1cccc2c1OC(C)(C)C2 | Ellman |  | 0.038 |
| Cc1ccc(S(=O)(=O)n2cc(Br)c(=O)[nH]c2=O)cc1 | Ellman |  | 0.088 |
| C=CCn1c2cc(OC(=O)CCCCN3CCN(Cc4cccc(F)c4)CC3)ccc2c2ccnc(C)c21 | Ellman |  | 0.106 |
| Cn1ccc(=O)n(C)c1=O | Ellman |  | 0.388 |
| COc1ncccc1-c1cnn2ccc(N3CCN(C(=O)OC(C)C)CC3)nc12 |  |  | > 60 |
| C=CCn1c2cc(OC(=O)CCCCN3CCN(Cc4ccccc4)CC3)ccc2c2ccnc(C)c21 | Ellman |  | 0.0588 |
| CC(=O)O[C@H]1C[C@@H]2CC[C@@H]3[C@H](CC[C@@]4(C)[C@H]3C[C@H]([N+]3(C)CCCCC3)[C@@H]4OC(C)=O)[C@@]2(C)C[C@@H]1N1CCCCC1 |  |  | 16.5 |
| O=c1[nH]cc(CO)c(=O)[nH]1 | Ellman |  | 0.205 |
| C[C@@H]1CCCN1CCCCOc1ccc2occc(=O)c2c1 | Ellman | pH 7.4 | 8.62 |
| C=CCn1c2cc(OC(=O)CCCCN3CCN(Cc4ccc(F)cc4)CC3)ccc2c2ccnc(C)c21 | Ellman |  | 0.0894 |
| c1ccc2c(c1)[I+]c1ccccc1-2 |  |  | 16.1 |
| C=CCn1c2cc(OC(=O)CCCCCCN3CCN(Cc4ccccc4)CC3)ccc2c2ccnc(C)c21 | Ellman |  | 0.286 |
| O=C(NCCCNc1c2c(nc3ccccc13)CCCC2)c1ccccc1O | Ellman |  | 1.02 |
| COc1cc2c3cc1Oc1cc(ccc1O)C[C@@H]1c4c(cc(OC)c(O)c4Oc4ccc(cc4)C[C@@H]3N(C)CC2)CC[N+]1(C)C | Ellman |  | 57.6 |
| C=CCn1c2cc(OC(=O)CCCCN3CCN(Cc4ccccc4C)CC3)ccc2c2ccnc(C)c21 | Ellman |  | 0.0157 |
